Results on 21 molecules are retold here after ChEMBL document CHEMBL1145968, “3-(alphaR)-alpha-((2S,5R)-4-allyl-2,5-dimethyl-1-piperazinyl)-3-hydroxybenzyl)-N-alkyl-N-arylbenzamides: potent, non-peptidic agonists of both the micro and delta opioid receptors” (J Med Chem, 2003).

One may read the EC50 as the midpoint of the concentration-response curve. Low readings indicate higher potency in that assay, high ones lower potency in that assay. Broadly, the Ki is a dissociation constant, usually derived from enzyme kinetics or from competition with a known ligand. Read a low Ki as higher affinity.

The species entered for one assay is Mus musculus. The assay can be described thus: Inhibition of the electrically induced muscle contractions was determined using the mouse vas deferens. The class given is functional. An outline of the steps:
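Vas deferens segments in Krebs buffer, placed between platinum electrodes with isometric force recording at 0.5 g resting tension. Stimulated with 400 ms trains (1 ms pulses, 10 Hz, supramaximal voltage). Cumulative concentrations were each allowed maximal effect before the next.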

For another assay, the species on record is Cavia porcellus. The assay can be described thus: Inhibition of the electrically induced muscle contractions was determined using the guinea pig ileum. The class given is functional. An outline of the steps: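 Intact ileum segments (about 3 cm) suspended under 1 g tension in modified Krebs buffer containing 1.20 mM MgSO4. Field-stimulated with square-wave pulses at 0.1 Hz, 0.5 ms, supramaximal voltage. Cumulative concentrations were each given time for maximal response before the next.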

The target in assay [1] is Delta-type opioid receptor (Rattus norvegicus, UniProt P33533). In words: Binding affinity of compound evaluated for Opioid receptor delta 1 isolated from rat brain.
Chain of Delta-type opioid receptor (P33533 whole entry): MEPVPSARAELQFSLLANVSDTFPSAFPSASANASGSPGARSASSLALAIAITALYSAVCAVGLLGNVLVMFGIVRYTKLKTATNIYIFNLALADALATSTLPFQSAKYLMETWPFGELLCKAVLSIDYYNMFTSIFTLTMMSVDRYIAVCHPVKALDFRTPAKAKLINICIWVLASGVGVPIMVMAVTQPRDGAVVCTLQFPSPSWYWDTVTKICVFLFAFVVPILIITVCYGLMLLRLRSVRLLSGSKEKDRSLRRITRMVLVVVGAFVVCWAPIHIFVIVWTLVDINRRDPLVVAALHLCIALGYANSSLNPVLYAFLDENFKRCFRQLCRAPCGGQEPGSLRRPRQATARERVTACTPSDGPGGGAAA

In the case of `C=CCN1C[C@H](C)N([C@@H](c2cccc(O)c2)c2cccc(C(=O)N(CCCC)c3ccccc3)c2)C[C@H]1C`, the EC50 in the assay listed under Mus musculus (Mus musculus) is 1.7 nM; in the assay listed under Cavia porcellus (Cavia porcellus, Ileum) it was 41 nM.
As for `C=CCN1C[C@H](C)N([C@@H](c2cccc(O)c2)c2cccc(C(=O)N(C)c3ccc(Cl)cc3)c2)C[C@H]1C`, the Ki in assay [1] is 2.73 nM. For the same molecule, the EC50 in the assay filed under Mus musculus (Mus musculus) worked out at 2.6 nM; in the assay filed under Cavia porcellus (Cavia porcellus, Ileum) it was 4.9 nM.
Turning to `C=CCN1C[C@H](C)N([C@@H](c2cccc(O)c2)c2cccc(C(=O)N(C)c3ccccc3C(F)(F)F)c2)C[C@H]1C`, the EC50 in the assay filed under Mus musculus (Mus musculus) worked out at 0.95 nM; in the assay filed under Cavia porcellus (Cavia porcellus, Ileum), 5.6 nM.
Turning to `C=CCN1C[C@H](C)N([C@@H](c2cccc(O)c2)c2cccc(C(=O)N(C)CCc3ccccc3)c2)C[C@H]1C`, the EC50 in the assay filed under Mus musculus (Mus musculus) came to 0.34 nM; in the assay listed under Cavia porcellus (Cavia porcellus, Ileum) it was 6.6 nM.
In turn, `C=CCN1C[C@H](C)N([C@@H](c2cccc(O)c2)c2cccc(C(=O)N(C)c3ccccc3)c2)C[C@H]1C` gave a Ki in assay [1] of 1.37 nM. Besides, the EC50 in the assay listed under Mus musculus (Mus musculus) stood at 1.7 nM; in the assay listed under Cavia porcellus (Cavia porcellus, Ileum), 59.5 nM.
`C=CCN1C[C@H](C)N([C@@H](c2cccc(O)c2)c2cccc(C(=O)N(c3ccccc3)C3CC3)c2)C[C@H]1C` displayed a Ki in assay [1] of 1.92 nM. For the same molecule, the EC50 in the assay listed under Mus musculus (Mus musculus) turned out to be 1.42 nM; in the assay listed under Cavia porcellus (Cavia porcellus, Ileum) it was 1.23 nM.
Take `C=CCN1C[C@H](C)N([C@@H](c2cccc(O)c2)c2cccc(C(=O)N(C)c3ccccc3F)c2)C[C@H]1C`: the EC50 amounted to 0.69 nM in the assay filed under Mus musculus (Mus musculus) and 4.1 nM in the assay listed under Cavia porcellus (Cavia porcellus, Ileum).
In assay [1], `C=CCN1C[C@H](C)N([C@@H](c2cccc(O)c2)c2cccc(C(=O)N3CCCc4ccccc43)c2)C[C@H]1C` gave a Ki of 1.18 nM. For the same molecule, the EC50 in the assay filed under Mus musculus (Mus musculus) is 1.05 nM; in the assay listed under Cavia porcellus (Cavia porcellus, Ileum), 11.5 nM.
With `C=CCN1C[C@H](C)N([C@@H](c2cccc(O)c2)c2cccc(C(=O)N(CCC)c3ccccc3)c2)C[C@H]1C`, affinity in assay [1] was put at a Ki of 1.26 nM. The EC50 is 2.4 nM in the assay listed under Mus musculus (Mus musculus) and 18 nM in the assay listed under Cavia porcellus (Cavia porcellus, Ileum).
As for `C=CCN1C[C@H](C)N([C@@H](c2cccc(O)c2)c2cccc(C(=O)N(C)c3ccc([N+](=O)[O-])cc3)c2)C[C@H]1C`, the EC50 in the assay filed under Mus musculus (Mus musculus) was found to be 2.3 nM; in the assay listed under Cavia porcellus (Cavia porcellus, Ileum), 4.1 nM.
For `C=CCN1C[C@H](C)N([C@H](c2cccc(O)c2)c2cccc(C(=O)N(C)c3ccccc3)c2)C[C@H]1C`, in that order: 0.47 nM and 1.22 nM.
`C=CCN1C[C@H](C)N([C@@H](c2cccc(O)c2)c2cccc(C(=O)N(C)c3ccc(OC)cc3)c2)C[C@H]1C` came in with a Ki in assay [1] of 2.01 nM. In addition, the EC50 in the assay listed under Mus musculus (Mus musculus) was found to be 0.36 nM; in the assay listed under Cavia porcellus (Cavia porcellus, Ileum), 1.1 nM.
As for `C=CCN1C[C@H](C)N([C@@H](c2cccc(O)c2)c2cccc(C(=O)N(CC)c3ccc(F)cc3)c2)C[C@H]1C`, the EC50 in the assay filed under Mus musculus (Mus musculus) is 1.4 nM; in the assay filed under Cavia porcellus (Cavia porcellus, Ileum) it was 4 nM.
`C=CCN1C[C@H](C)N([C@H](c2cccc(O)c2)c2cccc(C(=O)N(CC)CC)c2)C[C@H]1C` yielded a Ki in assay [1] of 2.1 nM. Further, the EC50 came to 5.85 nM in the assay filed under Mus musculus (Mus musculus) and 4.35 nM in the assay filed under Cavia porcellus (Cavia porcellus, Ileum).
For `C=CCN1C[C@H](C)N([C@@H](c2cccc(O)c2)c2cccc(C(=O)N(CCC)c3ccc(F)cc3)c2)C[C@H]1C`, in that order: 2.75 nM, 0.68 nM and 1050 nM.
For the molecule `C=CCN1C[C@H](C)N([C@@H](c2cccc(O)c2)c2cccc(C(=O)N(CC)c3ccccc3)c2)C[C@H]1C`, in assay [1], the affinity, expressed as Ki, was 2.17 nM. The EC50 in the assay listed under Mus musculus (Mus musculus) was 0.96 nM; in the assay listed under Cavia porcellus (Cavia porcellus, Ileum) it was 0.94 nM.
As to `C=CCN1C[C@H](C)N([C@@H](c2cccc(O)c2)c2cccc(C(=O)N(C)Cc3ccccc3)c2)C[C@H]1C`, the EC50 in the assay filed under Mus musculus (Mus musculus) is 5.6 nM; in the assay filed under Cavia porcellus (Cavia porcellus, Ileum), 6.07 nM.
Consider `C=CCN1C[C@H](C)N([C@@H](c2cccc(O)c2)c2cccc(C(=O)N(C)c3ccc(F)cc3)c2)C[C@H]1C`, for which, in assay [1], the Ki stood at 1.4 nM. In addition, the EC50 turned out to be 1.1 nM in the assay listed under Mus musculus (Mus musculus) and 0.67 nM in the assay filed under Cavia porcellus (Cavia porcellus, Ileum).
Consider `C=CCN1C[C@H](C)N(C(c2ccc(C(=O)N(CC)CC)cc2)c2cccc(O)c2)C[C@H]1C` (single isomer, unassigned), for which the affinity in assay [1], expressed as Ki, was 1.8 nM. Moreover, the EC50 in the assay listed under Mus musculus (Mus musculus) turned out to be 0.2 nM; in the assay filed under Cavia porcellus (Cavia porcellus, Ileum), 150 nM.
In assay [1], `C=CCN1C[C@H](C)N([C@@H](c2cccc(O)c2)c2cccc(C(=O)N(C)c3cccc(F)c3)c2)C[C@H]1C` (stereo in doubt; 24) yielded a Ki of 0.18 nM. Further, the EC50 in the assay listed under Mus musculus is 0.79 nM; in the assay listed under Cavia porcellus it was 3.4 nM.
Taken in the same sequence, the figures for `C=CCN1C[C@H](C)N([C@@H](c2cccc(O)c2)c2cccc(C(=O)N(C)c3cccc(F)c3)c2)C[C@H]1C` (stereo in doubt; 32) were 11.4 nM, 25.3 nM and 1800 nM.
